Assay results from ChEMBL document CHEMBL1143838, “Candida albicans and Candida dubliniensis respond differently to echinocandin antifungal agents in vitro” (2007).
Values after ≈ are worked out from the molar mass of the structure shown. *1 amine or outer side, *2 acyl side, *3 side chain or, on linkers, in order; H or OH if unused. Where a SMILES comes first, the peptide text is derived from it. Bridges are numbered along the chain shown (N, C = ends). [ ]: non-standard residue; d: D form. The star is where a group is joined. hTyr(3S-OH,4S-OH,3'-OSO3H) = N[C@H](C(=O)O)[C@H](O)[C@@H](O)c1ccc(O)c(OS(=O)(=O)O)c1; Orn(4R-OH,5R-OH) = O=C([C@H](C[C@@H](O)[C@@H](O)N[*:3])N[*:1])[*:2]; Pro(3S-OH,4S-Me) = C[C@H]1CN[C@H](C(=O)O)[C@H]1O; X1 = CCCCCOc1ccc(-c2cc(-c3ccc(C(=O)*)cc3)no2)cc1; Gln(3R-OH) = NC(=O)C[C@@H](O)[C@H](N)C(=O)O; Hyp = O=C(O)[C@@H]1C[C@@H](O)CN1

Key:
Type in all cases: functional
Candida dubliniensis [1] = assay: Antifungal activity against Candida dubliniensis J931021 after 24 hrs by EUCAST test
Outline: (§1)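 Yeasts were grown overnight at 30°C in NGY, then inoculated at 10^5 yeasts/ml initial concentration into MOPS-buffered RPMI 1640 with 2% glucose containing aqueous doubling dilutions of drug. Plates were held at 35°C for 24 h. MICs came from triplicate spectrophotometric dose-response data at 50% and 80% growth-reduction endpoints. Trailing meant a >100-fold gap between these endpoints; paradoxical meant regrowth ≥5% above the curve minimum.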

Candida albicans [2] = assay: Antifungal activity against Candida albicans JIMS132203 after 24 hrs by EUCAST test
Outline: (§2)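 EUCAST broth microdilution with aqueous doubling dilutions of drug. Inoculum grown overnight at 30°C in NGY, then added to MOPS-buffered RPMI 1640 with 2% glucose at an initial 10^5 yeasts/ml. Incubated 35°C for 24 h. MICs taken from triplicate spectrophotometric dose-response data as 50% and 80% growth-reduction endpoints.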

Candida albicans [3] = assay: Antifungal activity against Candida albicans JIMS101103 after 24 hrs by EUCAST test; outline: as §2
Candida parapsilosis [4] = assay: Antifungal activity against Candida parapsilosis ATCC 22019 after 24 hrs by EUCAST test; details: Lodderomyces parapsilosis, ATCC 22019, 24 h; outline: as §1
Candida albicans [5] = assay: Antifungal activity against Candida albicans NR3 after 24 hrs by CLSI M27-A test
Outline: (§3)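 CLSI M27-A broth microdilution with aqueous doubling dilutions of drug. Inoculum grown overnight at 30°C in NGY medium, then added to MOPS-buffered RPMI 1640 at an initial 10^3 yeasts/ml. Incubated 35°C for 24 h. MIC read visually as the lowest concentration giving a marked decrease in visible growth; paradoxical or trailing growth noted.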

Candida albicans [6] = assay: Antifungal activity against Candida albicans SCS68858 after 24 hrs by EUCAST test; outline: as §2
Candida albicans [7] = assay: Antifungal activity against Candida albicans T25 after 24 hrs by EUCAST test; outline: as §2
Candida albicans [8] = assay: Antifungal activity against Candida albicans JIMS132203 after 24 hrs by CLSI M27-A test; outline: as §3
Candida dubliniensis [9] = assay: Antifungal activity against Candida dubliniensis 75/043 after 24 hrs by CLSI M27-A test; outline: as §3
Candida dubliniensis [10] = assay: Antifungal activity against Candida dubliniensis FS after 24 hrs by EUCAST test; outline: as §1
Candida parapsilosis [11] = assay: Antifungal activity against Candida parapsilosis ATCC 22019 after 24 hrs by CLSI M27-A test; details: Lodderomyces parapsilosis, ATCC 22019, 24 h
Outline: (§4)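 Broth microdilution with echinocandins as aqueous doubling dilutions. Yeasts were grown overnight at 30°C in NGY and seeded at 10^3 yeasts/ml initial concentration in MOPS-buffered RPMI 1640, then incubated at 35°C for 24 h. The MIC was read visually as the lowest concentration giving a marked decrease in visible growth; paradoxical or trailing growth was noted.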

Candida dubliniensis [12] = assay: Antifungal activity against Candida dubliniensis SCSBB417709 after 24 hrs by EUCAST test; outline: as §1
Candida dubliniensis [13] = assay: Antifungal activity against Candida dubliniensis IK after 24 hrs by CLSI M27-A test; outline: as §4
Candida albicans [14] = assay: Antifungal activity against Candida albicans SCS140136P after 24 hrs by EUCAST test; outline: as §2
Candida dubliniensis [15] = assay: Antifungal activity against Candida dubliniensis IK after 24 hrs by EUCAST test; outline: as §1
Candida albicans [16] = assay: Antifungal activity against Candida albicans JIMS146204 after 24 hrs by CLSI M27-A test; outline: as §3
Candida albicans [17] = assay: Antifungal activity against Candida albicans B06-341 after 24 hrs by EUCAST test; outline: as §2
Candida albicans [18] = assay: Antifungal activity against Candida albicans CAI4RI after 24 hrs by CLSI M27-A test; outline: as §3
Candida albicans [19] = assay: Antifungal activity against Candida albicans AM2003/0083 after 24 hrs by EUCAST test; outline: as §2
Candida albicans [20] = assay: Antifungal activity against Candida albicans B06-341 after 24 hrs by CLSI M27-A test; outline: as §3
Candida dubliniensis [21] = assay: Antifungal activity against Candida dubliniensis KR after 24 hrs by EUCAST test; outline: as §1
Candida dubliniensis [22] = assay: Antifungal activity against Candida dubliniensis SCS17154969-1 after 24 hrs by CLSI M27-A test; outline: as §4
Candida albicans [23] = assay: Antifungal activity against Candida albicans NR4 after 24 hrs by CLSI M27-A test; outline: as §3
Candida dubliniensis [24] = assay: Antifungal activity against Candida dubliniensis SCS65875C after 24 hrs by EUCAST test; outline: as §1
Candida albicans [25] = assay: Antifungal activity against Candida albicans SC5314 after 24 hrs by EUCAST test; details: SC5314, 24 h; outline: as §2
Candida albicans [26] = assay: Antifungal activity against Candida albicans SCS68858 after 24 hrs by CLSI M27-A test; outline: as §3
Candida dubliniensis [27] = assay: Antifungal activity against Candida dubliniensis FS after 24 hrs by CLSI M27-A test; outline: as §4
Candida albicans [28] = assay: Antifungal activity against Candida albicans T28 after 24 hrs by EUCAST test; outline: as §2
Candida albicans [29] = assay: Antifungal activity against Candida albicans T32 after 24 hrs by CLSI M27-A test; outline: as §3
Candida albicans [30] = assay: Antifungal activity against Candida albicans SCS67023C after 24 hrs by CLSI M27-A test; outline: as §3
Candida dubliniensis [31] = assay: Antifungal activity against Candida dubliniensis 90/033 after 24 hrs by EUCAST test; outline: as §2
Candida dubliniensis [32] = assay: Antifungal activity against Candida dubliniensis AMCC after 24 hrs by CLSI M27-A test; outline: as §3
Candida dubliniensis [33] = assay: Antifungal activity against Candida dubliniensis SCS59662 after 24 hrs by EUCAST test; outline: as §1
Candida albicans [34] = assay: Antifungal activity against Candida albicans T25 after 24 hrs by CLSI M27-A test; outline: as §3
Candida albicans [35] = assay: Antifungal activity against Candida albicans HK04M102095 after 24 hrs by CLSI M27-A test; outline: as §3
Candida dubliniensis [36] = assay: Antifungal activity against Candida dubliniensis ST after 24 hrs by EUCAST test; outline: as §1
Candida dubliniensis [37] = assay: Antifungal activity against Candida dubliniensis 910Aa after 24 hrs by CLSI M27-A test; outline: as §3
Candida dubliniensis [38] = assay: Antifungal activity against Candida dubliniensis B71507 after 24 hrs by EUCAST test; outline: as §1
Candida dubliniensis [39] = assay: Antifungal activity against Candida dubliniensis 910Aa after 24 hrs by EUCAST test; outline: as §2
Candida dubliniensis [40] = assay: Antifungal activity against Candida dubliniensis Leic952 after 24 hrs by CLSI M27-A test; outline: as §4
Candida dubliniensis [41] = assay: Antifungal activity against Candida dubliniensis SCS59662 after 24 hrs by CLSI M27-A test; outline: as §4
Candida albicans [42] = assay: Antifungal activity against Candida albicans NR4 after 24 hrs by EUCAST test; outline: as §2
Candida dubliniensis [43] = assay: Antifungal activity against Candida dubliniensis SCSBB417709 after 24 hrs by CLSI M27-A test; outline: as §4
Candida dubliniensis [44] = assay: Antifungal activity against Candida dubliniensis Leic875 after 24 hrs by CLSI M27-A test; outline: as §4
Candida dubliniensis [45] = assay: Antifungal activity against Candida dubliniensis J930936 after 24 hrs by CLSI M27-A test; outline: as §4
Candida albicans [46] = assay: Antifungal activity against Candida albicans Y109 after 24 hrs by CLSI M27-A test; outline: as §3
Candida dubliniensis [47] = assay: Antifungal activity against Candida dubliniensis SCS65875C after 24 hrs by CLSI M27-A test; outline: as §4

CCCCCOc1ccc(-c2cc(-c3ccc(C(=O)N[C@H]4C[C@@H](O)[C@@H](O)NC(=O)[C@@H]5[C@@H](O)[C@@H](C)CN5C(=O)[C@H]([C@H](O)CC(N)=O)NC(=O)[C@H]([C@H](O)[C@@H](O)c5ccc(O)c(OS(=O)(=O)O)c5)NC(=O)[C@@H]5C[C@@H](O)CN5C(=O)[C@H]([C@@H](C)O)NC4=O)cc3)no2)cc1 [MICAFUNGIN] (X1-[Orn(4R-OH,5R-OH)]T[Hyp][hTyr(3S-OH,4S-OH,3'-OSO3H)][Gln(3R-OH)][Pro(3S-OH,4S-Me)]; lactam 1-C)
MIC50 (Candida dubliniensis [1]): 0.063 µg/mL (≈ 0.0496 µM) | MIC50 (Candida albicans [2]): ≤ 0.032 µg/mL | MIC50 (Candida albicans [3]): ≤ 0.032 µg/mL | MIC50 (Candida parapsilosis [4]): 0.5 µg/mL (≈ 0.394 µM) | MIC50 (Candida albicans [5]): 1 µg/mL (≈ 0.787 µM) | MIC50 (Candida albicans [6]): ≤ 0.032 µg/mL | MIC50 (Candida albicans [7]): 1 µg/mL (≈ 0.787 µM) | MIC50 (Candida albicans [8]): ≤ 0.032 µg/mL | MIC50 (Candida dubliniensis [9]): ≤ 0.032 µg/mL | MIC50 (Candida dubliniensis [10]): 0.063 µg/mL (≈ 0.0496 µM) | MIC50 (Candida parapsilosis [11]): 0.25 µg/mL (≈ 0.197 µM) | MIC50 (Candida dubliniensis [12]): ≤ 0.032 µg/mL | MIC50 (Candida dubliniensis [13]): ≤ 0.032 µg/mL | MIC50 (Candida albicans [14]): ≤ 0.032 µg/mL | MIC50 (Candida dubliniensis [15]): ≤ 0.032 µg/mL | MIC50 (Candida albicans [16]): ≤ 0.032 µg/mL | MIC50 (Candida albicans [17]): ≤ 0.032 µg/mL | MIC50 (Candida albicans [18]): 0.25 µg/mL (≈ 0.197 µM) | MIC50 (Candida albicans [19]): ≤ 0.032 µg/mL | MIC50 (Candida albicans [20]): ≤ 0.032 µg/mL | MIC50 (Candida dubliniensis [21]): ≤ 0.032 µg/mL | MIC50 (Candida dubliniensis [22]): ≤ 0.032 µg/mL | MIC50 (Candida albicans [23]): 0.25 µg/mL (≈ 0.197 µM) | MIC50 (Candida dubliniensis [24]): ≤ 0.032 µg/mL | MIC50 (Candida albicans [25]): ≤ 0.032 µg/mL | MIC50 (Candida albicans [26]): ≤ 0.032 µg/mL | MIC50 (Candida dubliniensis [27]): ≤ 0.032 µg/mL | MIC50 (Candida albicans [28]): ≤ 0.032 µg/mL | MIC50 (Candida albicans [29]): ≤ 0.032 µg/mL | MIC50 (Candida albicans [30]): ≤ 0.032 µg/mL | MIC50 (Candida dubliniensis [31]): 0.063 µg/mL (≈ 0.0496 µM) | MIC50 (Candida dubliniensis [32]): ≤ 0.032 µg/mL | MIC50 (Candida dubliniensis [33]): ≤ 0.032 µg/mL | MIC50 (Candida albicans [34]): 1 µg/mL (≈ 0.787 µM) | MIC50 (Candida albicans [35]): ≤ 0.032 µg/mL | MIC50 (Candida dubliniensis [36]): 0.063 µg/mL (≈ 0.0496 µM) | MIC50 (Candida dubliniensis [37]): ≤ 0.032 µg/mL | MIC50 (Candida dubliniensis [38]): 0.063 µg/mL (≈ 0.0496 µM) | MIC50 (Candida dubliniensis [39]): ≤ 0.032 µg/mL | MIC50 (Candida dubliniensis [40]): ≤ 0.032 µg/mL | MIC50 (Candida dubliniensis [41]): ≤ 0.032 µg/mL | MIC50 (Candida albicans [42]): 0.5 µg/mL (≈ 0.394 µM) | MIC50 (Candida dubliniensis [43]): ≤ 0.032 µg/mL | MIC50 (Candida dubliniensis [44]): ≤ 0.032 µg/mL | MIC50 (Candida dubliniensis [45]): ≤ 0.032 µg/mL | MIC50 (Candida albicans [46]): 0.25 µg/mL (≈ 0.197 µM) | MIC50 (Candida dubliniensis [47]): ≤ 0.032 µg/mL
